# Measurements published in ChEMBL document CHEMBL1121743, “Synthesis and antibacterial activity of 1-(arylamino)-1H-pyrroles and 4-(1H-pyrrol-1-ylimino)-2,5-cyclohexadienes” (1981).
# The source made the active and inactive calls. The rule behind the calls is not given here.
# Assays:
# [1] = test system: Proteus mirabilis; test: Minimum inhibitory dilution of medicated rat urine tested in vitro for antibacterial activity against Proteus mirabilis; Less than 1:2; format: functional
# [2] = test system: Proteus mirabilis; test: In vitro minimum inhibitory concentration against Proteus mirabilis; format: functional
# Procedure, shortened: (§1)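 Compounds were dissolved in water, or in water with the minimum DMSO needed to keep them in solution, and tested by an established dilution method. A ">" prefix means the DMSO solvent blank was inhibitory at that level.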
# [3] = test system: Staphylococcus aureus; test: In vitro minimum inhibitory concentration against Staphylococcus aureus; format: functional; procedure, shortened: as §1
# [4] = test system: Staphylococcus aureus; test: Minimum inhibitory dilution of medicated rat urine tested in vitro for antibacterial activity against Staphylococcus aureus; Less than 1:2; format: functional
# [5] = test system: Proteus mirabilis; test: Minimum inhibitory dilution of medicated rat urine tested in vitro for antibacterial activity against Proteus mirabilis; Equal to 1:16; format: functional
# [6] = test system: Staphylococcus aureus; test: Minimum inhibitory dilution of medicated rat urine tested in vitro for antibacterial activity against Staphylococcus aureus; Equal to 1:32; format: functional
# [7] = test system: Mus musculus; test: Antitubercular activity (100 mg/kg) in the 31-day murine mice model; NA=Not active; format: functional, organism-based
# Procedure, shortened: (§2)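 Female Swiss mice (14–16 g), 10 per treated group and 20 infected controls, were infected i.v. with 0.1 mL of a 2 mg/mL M. tuberculosis H37Rv suspension. Oral dosing was in 0.5 mL 1.0% gum tragacanth, starting day 3 post-infection, twice daily, 5 days/week for 4 weeks. Percent survival was recorded at day 31; active meant survival consistently >80%.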
# [8] = test system: Mus musculus; test: Antitubercular activity (12.5 mg/kg) in the 31-day murine mice model; NA=Not active; format: functional, organism-based; procedure, shortened: as §2
# [9] = test system: Mus musculus; test: Antitubercular activity (25 mg/kg) in the 31-day murine mice model; NA=Not active; format: functional, organism-based; procedure, shortened: as §2
# [10] = test system: Mus musculus; test: Antitubercular activity (3.1 mg/kg) in the 31-day murine mice model; NA=Not active; format: functional, organism-based; procedure, shortened: as §2
# [11] = test system: Mus musculus; test: Antitubercular activity (50 mg/kg) in the 31-day murine mice model; NA=Not active; format: functional, organism-based; procedure, shortened: as §2
# [12] = test system: Mus musculus; test: Antitubercular activity (6.25 mg/kg) in the 31-day murine mice model; NA=Not active; format: functional, organism-based; procedure, shortened: as §2
# [13] = test system: Staphylococcus aureus; test: Minimum inhibitory dilution of medicated rat urine tested in vitro for antibacterial activity against Staphylococcus aureus; Equal to 1:2; format: functional
# [14] = test system: Proteus mirabilis; test: Minimum inhibitory dilution of medicated rat urine tested in vitro for antibacterial activity against Proteus mirabilis; Equal to 1:8; format: functional
# [15] = test system: Staphylococcus aureus; test: Minimum inhibitory dilution of medicated rat urine tested in vitro for antibacterial activity against Staphylococcus aureus; Equal to 1:16; format: functional
# [16] = test system: Mus musculus; test: Antitubercular activity (100 mg/kg) in the 31-day murine mice model; format: functional; procedure, shortened: as §2
# [17] = test system: Mus musculus; test: Antitubercular activity (12.5 mg/kg) in the 31-day murine mice model; format: functional; procedure, shortened: as §2
# [18] = test system: Mus musculus; test: Antitubercular activity (25 mg/kg) in the 31-day murine mice model; format: functional; procedure, shortened: as §2
# [19] = test system: Mus musculus; test: Antitubercular activity (50 mg/kg) in the 31-day murine mice model; format: functional; procedure, shortened: as §2
# [20] = test system: Mus musculus; test: Antitubercular activity (6.25 mg/kg) in the 31-day murine mice model; format: functional; procedure, shortened: as §2
# [21] = test system: Staphylococcus aureus; test: Minimum inhibitory dilution of medicated rat urine tested in vitro for antibacterial activity against Staphylococcus aureus; Equal to 1:4; format: functional
# [22] = test system: Mus musculus; test: Antitubercular activity (3.1 mg/kg) in the 31-day murine mice model; format: functional; procedure, shortened: as §2
# [23] = test system: Staphylococcus aureus; test: Minimum inhibitory dilution of medicated rat urine tested in vitro for antibacterial activity against Staphylococcus aureus; Equal to 1:8; format: functional
# [24] = test system: Proteus mirabilis; test: Minimum inhibitory dilution of medicated rat urine tested in vitro for antibacterial activity against Proteus mirabilis; Equal to 1:128; format: functional
# Procedure, shortened: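 Female Sprague-Dawley rats (160–200 g), in groups of three, got 50 mg/kg orally in 1.0% gum tragacanth (1 mL/100 g), with a second 50 mg/kg dose 8 h later. Pooled 24-h urine was centrifuged, ultrafiltered and stored at −20 °C. It was serially diluted twofold in tryptose phosphate broth with inoculum (18-h culture at OD 0.1, then 1:250) and incubated 18 h at 37 °C. MID is the highest dilution without visible growth.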
# [25] = test system: Proteus mirabilis; test: Minimum inhibitory dilution of medicated rat urine tested in vitro for antibacterial activity against Proteus mirabilis; Equal to 1:32; format: functional
# [26] = Proteus mirabilis, read-out: MIC
# [27] = Staphylococcus aureus, read-out: MIC
SMILES,MID [1],"MIC [2, 26] [µg/mL]","MIC [3, 27] [µg/mL]",MID [4],also measured
CN(C)C1=CC(=O)C=C/C1=N/n1cccc1,<0.5,> 125,62.5,<0.5,
O=Nc1ccc(Nn2cccc2)cc1,<0.5,250,125,<0.5,
COc1ccc(Nn2cccc2)cc1,,> 125,> 125,,MID [5]: 0.0625; MID [6]: 0.03125
CC(=O)Oc1ccc(N(C(C)=O)n2cccc2)cc1,<0.5,> 125,> 250,,Survival [7]: inactive; Survival [8]: inactive; Survival [9]: inactive; Survival [10]: inactive; Survival [11]: inactive; Survival [12]: inactive; MID [13]: 0.5
O=C(N[C@H](CO)[C@H](O)c1ccc([N+](=O)[O-])cc1)C(Cl)Cl [CHLORAMPHENICOL],,> 62.5,3.9,,MID [14]: 0.125; MID [15]: 0.0625
CC(=O)Oc1ccc(Nn2cccc2)cc1,<0.5,> 62.5,> 62.5,,MID [15]: 0.0625
O=C1C=C/C(=N/n2cccc2)c2ccccc21,<0.5,> 62.5,31.3,,MID [13]: 0.5
[N-]=[N+]=NC1=CC(=O)C=C/C1=N/n1cccc1,<0.5,> 250,125,<0.5,
O=C1C=C/C(=N/n2cccc2)C(Cl)=C1,<0.5,> 125,31.3,<0.5,
CC1=CC(=N/n2cccc2)/C=CC/1=N/n1cccc1,<0.5,> 62.5,> 62.5,<0.5,
c1ccn(Nc2ccc(Nn3cccc3)cc2)c1,<0.5,> 250,125,<0.5,Survival [16]: 0%; Survival [17]: 0%; Survival [18]: 40%; Survival [19]: 0%; Survival [20]: 0%
Cc1ccc(C)n1Nc1ccc(O)cc1,<0.5,15.6,≤ 7.8,,MID [21]: 0.25
NNC(=O)c1ccncc1 [ISONIAZID],,,,,Survival [17]: 100%; Survival [22]: 100%; Survival [20]: 100%
Oc1ccc(Nn2cccc2)cc1O,<0.5,62.5,≤ 7.8,,MID [23]: 0.125
Oc1ccc(Nn2cccc2)c(Cl)c1,0.5,> 125,62.5,<0.5,
CN(c1ccc(O)cc1)n1cccc1,<0.5,> 250,125,<0.5,
CCn1cc(C(=O)O)c(=O)c2ccc(C)nc21 [NALIDIXIC ACID],,15.6,62.5,,MID [24]: 0.00781; MID [15]: 0.0625
C1=CC(=Nn2cccc2)C=CC1=Nn1cccc1 [AZAROLE],,,,,Survival [17]: 80%; Survival [22]: 70%; Survival [20]: 100%; MID [25]: 0.03125; MIC [2]: >125 µg/mL; MIC [3]: >62.5 µg/mL; MID [23]: 0.125
